From publication PMC2863310 (Pigment cell & melanoma research, 2009) come the findings set out here.

Residues, ends and D or L forms follow the SMILES beside them. *: point of attachment. Cbz = O=C(OCc1ccccc1)*

The target of experiment [1] is T1, Siah2 (Mus musculus, UniProt Q06986).
T1 sequence (Q06986 1-325): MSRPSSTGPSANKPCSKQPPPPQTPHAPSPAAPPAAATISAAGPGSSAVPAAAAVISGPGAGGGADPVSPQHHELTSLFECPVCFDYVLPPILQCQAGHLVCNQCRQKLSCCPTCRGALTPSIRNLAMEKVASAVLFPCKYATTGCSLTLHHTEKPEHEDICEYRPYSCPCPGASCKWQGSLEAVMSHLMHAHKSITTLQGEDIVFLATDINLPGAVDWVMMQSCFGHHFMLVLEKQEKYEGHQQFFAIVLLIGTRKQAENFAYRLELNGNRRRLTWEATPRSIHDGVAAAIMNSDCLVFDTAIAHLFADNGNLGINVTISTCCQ
The experiment is described as follows: In vivo auto-ubiquitination of Siah2 in 293T cells. Format: cell-based. As to conditions: MEN 25 µM or MG132 40 µM, 6 h. In short, it runs like this:
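293T cells (DMEM, 10% BS) were co-transfected with Flag-Siah2 with or without HA-ubiquitin and treated 24 h later. Cells were lysed in 2% SDS/TBS at 95°C for 10 min, diluted ninefold in 1% Triton X-100/2 mM EDTA, sonicated, precleared with protein G and clarified. Anti-Flag immunoprecipitation used 2 mg protein overnight at 4°C. After stringent washes, 8% SDS-PAGE was blotted with anti-HA and reprobed with anti-Flag.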

Experiment [2] relates to HIF-1α. The experiment is described as follows: HIF-1α protein level in 293T cells. Format: cell-based. As to conditions: hypoxia 1% O2, 5 h.
In another experiment the test system is UACC903 melanoma tumors. The experiment is described as follows: UACC903 melanoma xenograft in nude mice. Format: in vivo, mouse. In short, it runs like this: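 UACC903 cells (1 × 10^6 in 100 µl PBS) are injected s.c. into the flank of 4-week-old male nude mice. From 1 week, test compound (2, 5 or 10 mg/kg; 0.1% DMSO final) is given i.p. twice weekly for 4 weeks, with tumors measured twice weekly. Harvested tumors: Z-fix, IHC for HIF-1α/pERK (HRP polymer, DAB, hematoxylin), TUNEL (peroxidase kit), and pERK/total ERK immunoblots.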

The next experiment has as its system SW1 melanoma cells. The experiment in a line: Semi-quantitative RT-PCR of HIF-1α and VEGF transcripts. Format: cell-based, mouse.
The target of experiment [3] is T2, GST-Siah2 (Mus musculus, UniProt Q06986).
T2 sequence (Q06986 1-325): T1 sequence (Q06986 1-325)
The experiment is described as follows: In vitro ubiquitination assay, Western blot with anti-ubiquitin. The format is biochemical. In short, it runs like this: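 GST-Siah2 (with GST-RNF5 and GST-Siah2 RING mutant in parallel), bacterially expressed, glutathione-purified. Reactions on glutathione beads in 50 mM Tris-HCl pH 8.0, 5 mM MgCl2, 0.5 mM DTT, 2 mM NaF, with HA-ubiquitin (2 µg), 2 mM ATP, E1 (50 ng) and His-UbcH5b (250 ng), 45 min, 37°C, with shaking. Test compound at 100 µM or a concentration series. Read-out: 8% SDS-PAGE, anti-ubiquitin blot; anti-GST for input.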
On the technique in general: In western blotting, separated proteins are transferred to a membrane and probed.

Experiment [4] concerns Human Microvascular Endothelial Cells (HMVEC). The experiment in a line: HMVEC tube formation with conditioned medium of treated SW1 cells. The format is cell-based. Conditions: medium from SW1 cells treated 10 h under hypoxia; read after 16 h.
The subject of a further experiment is VEGF. The experiment is described as follows: VEGF secretion from SW1 melanoma cells. The format is cell-based, mouse. Conditions: 10 h, ELISA. (An ELISA detects its analyte on a solid surface through an enzyme-linked reagent.)
For experiment [5], the target named is T2, GST-Siah2. The experiment in a line: Meso Scale electro-chemiluminescent Siah2 self-ubiquitination assay. Format: biochemical. In short, it runs like this:
(§1)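 Electrochemiluminescent format. GST-Siah2 or GST-RNF5 (5 pM final) is adsorbed onto glutathione-coated wells. Test compound is added in 100% DMSO. Reaction is started with a pre-charged ubiquitin-E1-E2 mix and runs 1 h at room temperature, then is stopped by Tris-buffered washes. SULFO-Tag antibody to ubiquitinated proteins is added and the signal is read. Library tested at 100 µM; hits confirmed by dose-response curves.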

Experiment [6] deals with HIF-1α. The experiment in a line: HIF-1α protein level in SW1 melanoma cells. The format is cell-based. Conditions: SW1 mouse melanoma cells, hypoxia 1% O2, 5 h.
Another experiment deals with T3, Siah1 (Mus musculus, UniProt P61092).
T3 sequence (P61092 1-282): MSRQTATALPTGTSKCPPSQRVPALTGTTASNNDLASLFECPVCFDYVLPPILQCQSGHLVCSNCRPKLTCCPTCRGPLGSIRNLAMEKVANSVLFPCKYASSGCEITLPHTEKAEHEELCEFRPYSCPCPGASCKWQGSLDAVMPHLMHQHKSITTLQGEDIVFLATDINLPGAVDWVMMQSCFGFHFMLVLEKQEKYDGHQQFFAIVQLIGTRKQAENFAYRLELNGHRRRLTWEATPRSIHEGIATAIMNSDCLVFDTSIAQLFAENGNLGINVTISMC
The experiment in a line: Siah1 ubiquitin ligase activity. The format is biochemical.

Another experiment concerns SPRY2. The experiment in a line: Spry2 expression in 293T cells transfected with Myc-Spry2 and HA-Siah2. The format is cell-based. Conditions: 5 h.
Experiment [7] concerns the target T4, GST-RNF5 (Homo sapiens, UniProt Q99942). The experiment in a line: In vitro ubiquitination assay, Western blot with anti-ubiquitin. Format: biochemical. As to conditions: 100 µM. Summed up:
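Bacterially expressed GST-RNF5 was purified on glutathione resin. The reaction buffer was 50 mM Tris-HCl pH 8.0, 5 mM MgCl2, 0.5 mM DTT and 2 mM NaF, with HA-ubiquitin (2 µg), 2 mM ATP, E1 (50 ng) and purified His-UbcH5b E2 (250 ng). Test compound was present at 100 µM, and reactions ran 45 min at 37°C.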

Experiment [8] concerns the target T1, Siah2. The experiment in a line: Siah steady-state levels in transfected 293T cells. Format: cell-based. In short, it runs like this: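 293T cells (DMEM, 10% BS) were transiently transfected with HA-Siah2 or Flag-Siah1a (1 µg) by calcium phosphate or Lipofectamine. They were treated 24 h later with test compound at several concentrations, with DMSO as control. Lysates were immunoblotted for the tag with β-actin as loading control, using fluorescent secondary antibodies and infrared scanning.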

For the next experiment, the system named is UACC903 melanoma cells. The experiment in a line: Spry2 and pERK levels in UACC903 melanoma cells. The format is cell-based, human. Conditions: 5 h. Summed up:
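UACC903 human melanoma cells are treated 5 h with a concentration series of test compound. Blots are probed overnight at 4°C and detected with fluorescent secondary antibodies. Total ERK or β-actin serves as loading control.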

Another experiment has as its system PHD3. The experiment in a line: PHD3 level and half-life. Format: cell-based, mouse. Summed up:
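Immortalized MEFs are kept in 10% FBS with 0.1 mM non-essential amino acids and 0.2 mM 2-mercaptoethanol. Cells get test compound (25 µM), with or without 5 mM N-acetyl L-cysteine. PHD3 is blotted after 1% O2, 5 h; Spry2 under normoxia; HIF-1α in nuclear extracts. β-actin/lamin A are loading controls. For half-life, cycloheximide (20 µg/ml) is added after 5 h hypoxia and cells are harvested over time.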

The target in experiment [9] is T2, GST-Siah2. The experiment in a line: In vitro protein-binding assay of GST-Siah2 with PHYL or Spry2. Summed up: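 GST-Siah2 was affinity-purified onto glutathione-Sepharose 4B beads. Spry2 and PHYL were made by coupled in vitro transcription/translation in reticulocyte lysate with [35S]-methionine and mixed with the GST fusion on glutathione beads. Bound protein was resolved on 12% SDS-PAGE and detected by autoradiography.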

Experiment [10] addresses T4, GST-RNF5. The experiment is described as follows: Meso Scale electro-chemiluminescent RNF5 ubiquitination assay. Format: biochemical. Summed up:
as §1

T4 sequence (Q99942 whole entry): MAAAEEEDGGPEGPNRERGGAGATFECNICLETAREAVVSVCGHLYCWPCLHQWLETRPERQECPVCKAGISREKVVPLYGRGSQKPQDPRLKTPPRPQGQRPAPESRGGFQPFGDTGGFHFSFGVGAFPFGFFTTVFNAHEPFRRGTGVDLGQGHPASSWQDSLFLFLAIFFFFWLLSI

In the case of `CC(C)C[C@@H](C=O)NC(=O)[C@H](CC(C)C)NC(=O)[C@H](CC(C)C)NC(=O)OCc1ccccc1` [MG132] (Cbz-Leu-Leu-Leu-aldehyde), at Siah2 [1], the “Siah2 ubiquitination in vivo” value was “increased the ubiquitinated and unubiquitinated forms of Siah2”.
The IC50 is the concentration that inhibits the measured activity by half. Consider `CC1=CC(=O)c2ccccc2C1=O` [compound 1, menadione], for which the HIF-1α expression result with HIF-1α [2] is “reduced the expression of HIF-1α in a dose-dependent manner”. The “pERK levels in tumors” value in the experiment on UACC903 melanoma tumors (IHC and immunoblot of xenograft tumors) is given as “effectively reduced the levels of pERK”. The “HIF-1α expression in tumors” value in the experiment on UACC903 melanoma tumors (IHC of xenograft tumors) is “lower levels of HIF-1α expression”. Further, the “degree of apoptosis in tumors (TUNEL)” value in the experiment on UACC903 melanoma tumors (xenograft tumors) is “found to be higher”. Also, in the experiment with SW1 melanoma cells, the “level of HIF-1α transcripts” value was “did not alter the level of HIF-1α transcripts” and the “transcription of VEGF” value is reported as “inhibited the transcription of the HIF-1α target gene, VEGF”. Also, the “Siah2 auto-ubiquitination in vitro” value at GST-Siah2 [3] (100 µM, new lots of compounds, Western blot) is on record as “strongest degree of Siah2 inhibition”. The “Siah2 auto-ubiquitination in vitro, dose dependence” value on GST-Siah2 [3] (GST-Siah2 on glutathione beads, increasing concentrations) is “attenuated in a dose-dependent manner”. Also, in [4], the “tube formation of HMVEC cells” value was “dose-dependent decrease in tube formation”. Further, in the experiment with VEGF, the “level of VEGF secreted” value was “proportionally reduced”. The molecule also showed an IC50 against GST-Siah2 [5] of 20 µM. Further, the “Siah2 ubiquitination in vivo” value on Siah2 [1] is reported as “effectively inhibits Siah2 ubiquitination in vivo”. Besides, the HIF-1α expression entry in the experiment with HIF-1α [6] is “effectively reduced the level of HIF-1α expression”. In addition, the “Siah1 ubiquitin ligase activity” value at Siah1 is “attenuated Siah1 ubiquitin ligase activity”. For the same molecule, the “Siah2-dependent decrease in SPRY2 expression” value in the experiment with SPRY2 is reported as “attenuated Siah2-dependent decrease in SPRY2 expression”. For the same molecule, the “RNF5 self-ubiquitination in vitro” value on GST-RNF5 [7] is recorded as “did not reduce RNF5 self-ubiquitination activity”. Further, the “steady-state levels of Siah2 / Siah1a” value at Siah2 [8] is “increase the steady-state levels of Siah2”. Also, in the experiment with UACC903 melanoma cells, the “ERK activity / phosphorylation” value is “ERK activity was decreased” and the SPRY2 level entry is listed as “increase in SPRY2 level”. In addition, the “stabilization of PHD3 or Spry2, effect on HIF-1α, in presence of ROS scavenger” value in the experiment on PHD3 (MEF cells, 25 µM with 5 mM N-acetyl cysteine) is listed as “not affected”. Further, the “steady state levels of endogenous PHD3” value in the experiment on PHD3 (MEF cells, hypoxia 1% O2, 5 h, increasing concentrations) is “corresponding increase in the steady state levels of endogenous PHD3”. Also, the “increase of PHD3 or Spry2 expression in Siah KO cells” value in the experiment with PHD3 (Siah2 KO and Siah2/Siah1a DKO MEF, 25 µM) was “attenuated in the Siah2 KO and completely abolished in the Siah2/1a DKO cells”. Besides, the “association of Siah2 with PHYL or Spry2” value on GST-Siah2 [9] was “without affecting the association with PHYL or Spry2”. On GST-RNF5 [10], this molecule registered an IC50 of over 100 µM.
